From ChEMBL document CHEMBL6092224, “The Discovery and Preclinical Profile of ALG-000184, a Prodrug of the Potent Hepatitis B Virus Capsid Assembly Modulator ALG-001075” (J Med Chem, 2024)
Blank lines part the entries; values can stand above or below the molecule they belong to. Calls of active or inactive are those of the source. The rule behind the calls is not given here.

Columns and labels:
[1] = Ratio of drug concentration in blood to plasma in mouse at 5 uM incubated for 60 mins; assay type: ADME, cell-free
Outline: (§1)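 Compound at 5 μM in whole blood of each species, 37 ± 1 °C for 60 min; blood-to-plasma ratio and red blood cell partitioning determined.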

Hepatitis B virus [2] = assay: Antiviral activity against HBV infected in human primary hepatocyte cells assessed as decrease in HBV RNA production pre-infected cells with virus followed by compound treatment for 3 days and subsequent replacement of medium with compound measured after 4 days by qPCR analysis; assay type: functional, organism-based
[3] = Half life in Beagle dog at 1 mg/kg, iv by LC-MS/MS analysis; assay type: ADME, organism-based, Canis lupus familiaris; settings: in vivo
Outline: (§2)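 Single dose to fasted male C57BL6 mice, Sprague-Dawley rats, beagle dogs and cynomolgus monkeys, either IV at 1 mg/kg or PO as a solution at 5 mg/kg, in 80% PEG 400 in water. Plasma concentrations were measured by LC-MS/MS. PK parameters come from noncompartmental analysis using nominal doses and nominal sampling times.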

[4] = Tmax in Beagle dog at 5 mg/kg, po by LC-MS/MS analysis; assay type: ADME, organism-based, Canis lupus familiaris; settings: in vivo
Outline: (§3)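 Fasted males (C57BL6 mice, Sprague−Dawley rats, beagle dogs, cynomolgus monkeys) given a single oral solution dose of 5 mg/kg in 80% PEG 400 in water. Plasma sampled over time, analysed by LC-MS/MS. Noncompartmental analysis used nominal doses and nominal sampling times.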

[5] = Tmax in Cynomolgous monkey at 5 mg/kg, po by LC-MS/MS analysis; assay type: ADME, organism-based, Macaca fascicularis; settings: cynomolgus monkey, in vivo; outline: as §3
[6] = AUC (infinity) in Sprague-Dawley rat at 1 mg/kg, iv by LC-MS/MS analysis; assay type: ADME, organism-based; settings: in vivo; outline: as §2
MDCKII-MDR1 = assay: Substrate activity at p-gp in MDCKII-MDR1 cells incubated for 150 mins; assay type: cell-based; settings: Canis lupus familiaris
Outline: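 P-gp substrate test in MDR1-MDCK II and parental MDCK II cells, with or without the P-gp inhibitor GF120918, 150 min incubation. Parent compound run at 2 μM; prodrug at 2, 10 and 100 μM.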

[7] = biological target: Multidrug and toxin extrusion protein 2 (Homo sapiens, UniProt Q86VL8); assay: Inhibition of MATE2 (unknown origin) transfected in HEK293 cells; assay type: cell-based
[8] = Toxicity in C57BL/6 mouse infected with AAV-Hepatitis B virus assessed as change in ALT level at 15 mg/kg, po bid for 56 days followed by induction of compound washout period for 14 days; assay type: organism-based; settings: in vivo, 1680 h, time 70 day
[9] = Half life in C57BL/6J mouse at 5 mg/kg, po by LC-MS/MS analysis; assay type: ADME, organism-based; settings: in vivo; outline: as §2
[10] = Oral bioavailability in Beagle dog at 5 mg/kg by LC-MS/MS analysis; assay type: ADME, organism-based, Canis lupus familiaris; settings: in vivo
Outline: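 Fasted male C57BL6 mice, Sprague–Dawley rats, beagle dogs, cynomolgus monkeys; single IV dose 1 mg/kg or PO solution 5 mg/kg in 80% PEG 400 in water; plasma concentrations measured, noncompartmental analysis with nominal doses and times; F from PO vs IV AUC.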

[11] = Effect on cell proliferation in bone marrow (unknown origin) upto 10 uM; assay type: toxicity, tissue-based
[12] = Efflux ratio of apparent permeability in human Caco-2 cells at 1 uM incubated for 1 hr; assay type: ADME, cell-based
Outline: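 Bidirectional transport across Caco-2 cells in HBSS, pH 7.4, 0.1% final DMSO. Compound was tested at 1 or 2 μM for 1 h at 37 °C, 5% CO2. Apical and basal samples gave apparent permeability A→B and B→A, and the efflux ratio.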

[13] = Metabolic stability in human assessed as half life at 1 uM incubated upto 180 mins
[14] = Tmax in Sprague-Dawley rat at 5 mg/kg, po by LC-MS/MS analysis; assay type: ADME, organism-based; settings: in vivo; outline: as §3
[15] = Plasma protein binding in mouse at 1 uM incubated for 4 to 24 hrs by equilibrium dialysis method; assay type: ADME, cell-free; settings: time 4-24 hrs, read-out: PPB (converted)
Outline: (§4)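 Rapid equilibrium dialysis in mouse, rat, dog, monkey or human plasma for 4 or 24 h; test concentrations 1, […].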

[16] = Volume of distribution at steady state in Cynomolgous monkey at 1 mg/kg, iv by LC-MS/MS analysis; assay type: ADME, organism-based, Macaca fascicularis; settings: cynomolgus monkey, in vivo, read-out: Vdss
Outline: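 Fasted males (C57BL6 mice, Sprague−Dawley rats, beagle dogs, cynomolgus monkeys) given a single IV dose of 1 mg/kg in 80% PEG 400 in water. Plasma concentrations measured by LC-MS/MS. Vss derived by noncompartmental analysis using nominal dose and nominal sampling times.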

Mus musculus = assay: Effect on HBeAg level in C57BL/6 mouse infected with AAV-Hepatitis B virus at 15 to 50 mg/kg, po qd for 56 days followed by induction of compound washout period for 14 days; assay type: functional, organism-based; settings: dose 15-50 mg/kg, time 70.0 day
[17] = Plasma protein binding in dog at 1 uM incubated for 4 to 24 hrs by equilibrium dialysis method; assay type: ADME, cell-free, Canis lupus familiaris; settings: time 4-24 hrs, read-out: PPB (converted); outline: as §4
[18] = Metabolic stability in Cynomolgous monkey hepatocytes assessed as half life at 1 uM incubated upto 180 mins; settings: cynomolgus monkey
Hepatitis B virus [19] = assay: Antiviral activity against HBV infected in human primary hepatocyte cells assessed as decrease in HBsAg level pre-infected cells with virus followed by compound treatment for 3 days and subsequent replacement of medium with compound measured after 4 days by CLIA; assay type: functional, organism-based
[20] = Ratio of drug concentration in blood to plasma in Cynomolgous monkey at 5 uM incubated for 60 mins; assay type: ADME, cell-free, Macaca fascicularis; settings: cynomolgus monkey; outline: as §1
[21] = Plasma protein binding in rat at 1 uM incubated for 4 to 24 hrs by equilibrium dialysis method; assay type: ADME, cell-free; settings: time 4-24 hrs, read-out: PPB (converted); outline: as §4
[22] = Half life in Cynomolgous monkey at 5 mg/kg, po by LC-MS/MS analysis; assay type: ADME, organism-based, Macaca fascicularis; settings: cynomolgus monkey, in vivo; outline: as §2
[23] = AUC (infinity) in Beagle dog at 5 mg/kg, po by LC-MS/MS analysis; assay type: ADME, organism-based, Canis lupus familiaris; settings: in vivo; outline: as §2
[24] = Plasma protein binding in rat at 2 uM incubated for 4 to 24 hrs by equilibrium dialysis method; assay type: ADME, cell-free; settings: time 4-24 hrs, read-out: PPB (converted)
Outline: (§5)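 Rapid equilibrium dialysis in mouse, rat, dog, monkey or human plasma for 4 or 24 h at 2 μM.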

[25] = Prodrug conversion in high fat diet-fed Beagle dog assessed as formation of N-(3-cyano-4-fluorophenyl)-4-(2-((3-ethynyloxetan-3-yl)amino)-2-oxoacetyl)-1,3,5-trimethyl-1H-pyrrole-2-carboxamide metabolite at 5 mg/kg, po measured for 96 hrs; assay type: ADME, organism-based, Canis lupus familiaris; settings: in vivo
[26] = Plasma protein binding in human at 2 uM incubated for 4 to 24 hrs by equilibrium dialysis method; assay type: ADME, cell-free; settings: time 4-24 hrs, read-out: PPB (converted); outline: as §5
[27] = Plasma protein binding in mouse at 2 uM incubated for 4 to 24 hrs by equilibrium dialysis method; assay type: ADME, cell-free; settings: time 4-24 hrs, read-out: PPB; outline: as §5
[28] = Plasma protein binding in Cynomolgous monkey at 2 uM incubated for 4 to 24 hrs by equilibrium dialysis method; assay type: ADME, cell-free, Macaca fascicularis; settings: cynomolgus monkey, time 4-24 hrs, read-out: PPB (converted); outline: as §5
[29] = biological target: Solute carrier family 22 member 6 (Homo sapiens, UniProt Q4U2R8); assay: Inhibition of OAT1 (unknown origin) transfected in HEK293 cells; assay type: cell-based
Outline: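 HEK-293 cells transfected with the uptake transporter; uptake of known probe substrates measured with test compound at eight concentrations (0.0229–50.0 μM or 0.0457–100 μM); inhibition at each concentration used to calculate IC50.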

Chain of Solute carrier family 22 member 6 (Q4U2R8 whole entry): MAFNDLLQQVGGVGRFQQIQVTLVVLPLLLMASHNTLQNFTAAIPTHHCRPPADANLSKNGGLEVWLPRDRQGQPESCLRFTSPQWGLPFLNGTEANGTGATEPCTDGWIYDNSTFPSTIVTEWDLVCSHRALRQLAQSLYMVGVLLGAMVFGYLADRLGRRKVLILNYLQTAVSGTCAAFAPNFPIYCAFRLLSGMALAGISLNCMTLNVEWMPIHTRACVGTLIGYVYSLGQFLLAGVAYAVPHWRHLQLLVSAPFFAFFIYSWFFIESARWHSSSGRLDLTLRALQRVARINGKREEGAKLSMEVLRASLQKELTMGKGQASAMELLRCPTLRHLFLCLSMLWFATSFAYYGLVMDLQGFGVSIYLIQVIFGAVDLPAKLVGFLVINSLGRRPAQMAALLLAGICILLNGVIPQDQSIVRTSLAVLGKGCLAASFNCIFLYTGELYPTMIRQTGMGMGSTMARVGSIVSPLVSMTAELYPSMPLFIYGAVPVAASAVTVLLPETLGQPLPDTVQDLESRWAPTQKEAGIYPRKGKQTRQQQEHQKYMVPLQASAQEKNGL
Chain of Multidrug and toxin extrusion protein 2 (Q86VL8 whole entry): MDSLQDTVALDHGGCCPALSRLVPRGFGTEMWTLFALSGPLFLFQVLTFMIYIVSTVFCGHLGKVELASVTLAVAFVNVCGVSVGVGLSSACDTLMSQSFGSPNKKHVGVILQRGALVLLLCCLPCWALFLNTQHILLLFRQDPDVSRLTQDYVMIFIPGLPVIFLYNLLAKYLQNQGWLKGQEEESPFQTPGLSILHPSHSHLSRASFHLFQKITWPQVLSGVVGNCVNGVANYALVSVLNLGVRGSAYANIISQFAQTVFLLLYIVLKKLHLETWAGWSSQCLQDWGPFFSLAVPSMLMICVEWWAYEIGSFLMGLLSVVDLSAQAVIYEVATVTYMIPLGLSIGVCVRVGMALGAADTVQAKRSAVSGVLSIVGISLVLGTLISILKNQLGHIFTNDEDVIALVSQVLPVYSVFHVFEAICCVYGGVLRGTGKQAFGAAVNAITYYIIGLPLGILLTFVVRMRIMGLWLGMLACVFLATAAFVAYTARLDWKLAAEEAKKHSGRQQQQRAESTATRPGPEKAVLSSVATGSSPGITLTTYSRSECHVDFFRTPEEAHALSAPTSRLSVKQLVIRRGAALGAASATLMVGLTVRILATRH

Structure (SMILES): C#CC1(NC(=O)C(=O)c2c(C)c(C(=O)Nc3ccc(F)c(C#N)c3)n(C)c2C)COC1
blood plasma ratio at 1 h, 5 µM [1]: 0.83
EC50 (Hepatitis B virus [2]): 54.7 nM
half-life [3]: 6.38 h
Tmax [4]: 2.17 h
Tmax [5]: 1.17 h
AUC(0-inf) [6]: 2780 ng·h/mL
Activity (MDCKII-MDR1): Active
IC50 [7]: > 11800 nM
Activity [8]: Non-toxic
half-life [9]: 1.55 h
bioavailability [10]: 57.5%
Activity [11]: Non-toxic
efflux ratio at 1 h, 1 µM [12]: 7.8
half-life at 1 µM [13]: > 6 h
Tmax [14]: 1.67 h
fraction unbound at 1 µM [15]: 0.354
Vd [16]: 0.89 L/kg
Activity (Mus musculus): inactive
fraction unbound at 1 µM [17]: 0.286
half-life at 1 µM [18]: > 6 h
EC50 (Hepatitis B virus [19]): 70 nM
blood plasma ratio at 1 h, 5 µM [20]: 0.83
fraction unbound at 1 µM [21]: 0.211
half-life [22]: 14.4 h
AUC(0-inf) [23]: 24500 ng·h/mL

fraction unbound at 2 µM [24]: 0.025
Drug metabolism [25]: metabolite_detected
fraction unbound at 2 µM [26]: 0.11
fraction unbound at 2 µM [27]: 0.0913
fraction unbound at 2 µM [28]: 0.126
IC50 [29]: 10800 nM
Structure (SMILES): C#CC1(N(COP(=O)([O-])[O-])C(=O)C(=O)c2c(C)c(C(=O)Nc3ccc(F)c(C#N)c3)n(C)c2C)COC1.[Na+].[Na+]
